Reference: ChEMBL document CHEMBL1154892, “Saponins and polyphenols from Fadogia ancylantha (makoni tea)” (J Nat Prod, 2010)
Values after ≈ are worked out from the molar mass of the structure shown. Active and inactive are the calls of the source. The calls are words filed in the database; no cut-off is given here.

Assays:
Bacillus spizizenii [1] = assay: Antibacterial activity against Bacillus spizizenii ATCC 6633 after 24 hrs by broth microdilution method; format: functional; conditions: ATCC 6633, 24 h
How it was run: (§1)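 Broth microdilution in 96-well plates, in duplicate, following NCCLS (2001); ATCC Gram-positive and Gram-negative bacteria, a yeast and a mold. MIC taken as lowest concentration inhibiting microbial growth after 24 h.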

Staphylococcus aureus [2] = assay: Antibacterial activity against Staphylococcus aureus ATCC 6538 after 48 hrs by broth microdilution method; format: functional; conditions: ATCC 6538, 48 h
How it was run: (§2)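 Broth microdilution in 96-well plates, in duplicate, per NCCLS (2001), ATCC strains. MBC taken as lowest concentration at which no microbial cell survived after 48 h incubation (bacteria) or 5 days (yeast and mold).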

Candida albicans [3] = assay: Antifungal activity against Candida albicans ATCC 10231 after 24 hrs by broth microdilution method; format: functional; conditions: ATCC 10231, 24 h; how it was run: as §1
Aspergillus niger [4] = assay: Antifungal activity against Aspergillus niger ATCC 16404 after 5 days by broth microdilution method; format: functional; how it was run: as §2
Escherichia coli [5] = assay: Antibacterial activity against Escherichia coli ATCC 8739 after 24 hrs by broth microdilution method; format: functional; how it was run: as §1
[6] = test system: Staphylococcus epidermidis; assay: Antibacterial activity against Staphylococcus epidermidis ATCC 12228 after 24 hrs by broth microdilution method; format: functional; conditions: ATCC 12228, 24 h; how it was run: as §1
Candida albicans [7] = assay: Antifungal activity against Candida albicans ATCC 10231 after 5 days by broth microdilution method; format: functional; how it was run: as §2
Escherichia coli [8] = assay: Antibacterial activity against Escherichia coli ATCC 8739 after 48 hrs by broth microdilution method; format: functional, organism-based; how it was run: as §2
[9] = test system: Staphylococcus epidermidis; assay: Antibacterial activity against Staphylococcus epidermidis ATCC 12228 after 48 hrs by broth microdilution method; format: functional; conditions: ATCC 12228, 48 h; how it was run: as §2
Staphylococcus aureus [10] = assay: Antibacterial activity against Staphylococcus aureus ATCC 6538 after 24 hrs by broth microdilution method; format: functional; conditions: ATCC 6538, 24 h; how it was run: as §1
[11] = test system: Radical scavenging activity; assay: Antioxidant activity assessed as DPPH radical scavenging activity after 10 mins; format: functional
How it was run: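 Methanolic sample solution added to DPPH solution (0.025 g/L in MeOH, prepared daily); vehicle alone in control tubes; absorbance read at 515 nm 10 min after start. α-Tocopherol positive control. Triplicate runs; EC50 calculated by Litchfield and Wilcoxon method.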

Pseudomonas aeruginosa [12] = assay: Antibacterial activity against Pseudomonas aeruginosa ATCC 9027 after 24 hrs by broth microdilution method; format: functional; how it was run: as §1
Aspergillus niger [13] = assay: Antifungal activity against Aspergillus niger ATCC 16404 after 24 hrs by broth microdilution method; format: functional; conditions: ATCC 16404, 24 h; how it was run: as §1
Bacillus spizizenii [14] = assay: Antibacterial activity against Bacillus spizizenii ATCC 6633 after 48 hrs by broth microdilution method; format: functional; conditions: ATCC 6633, 48 h; how it was run: as §2
Pseudomonas aeruginosa [15] = assay: Antibacterial activity against Pseudomonas aeruginosa ATCC 9027 after 48 hrs by broth microdilution method; format: functional; how it was run: as §2

SMILES	MIC (Bacillus spizizenii [1])	MIC (Candida albicans [3])	MIC (Escherichia coli [5])	MIC [6]	MIC (Staphylococcus aureus [10])	EC50 [11]	MIC (Pseudomonas aeruginosa [12]; ATCC 9027, 24 h)	MIC (Aspergillus niger [13])	MIC (Escherichia coli [5]; ATCC 8739, 24 h)	MIC (Pseudomonas aeruginosa [12])	MBC (Staphylococcus aureus [2])	MBC (Aspergillus niger [4])	MBC (Candida albicans [7])	MBC (Escherichia coli [8])	MBC [9]	MBC (Bacillus spizizenii [14])	MBC (Pseudomonas aeruginosa [15])	MBC (Candida albicans [7]; ATCC 10231, 120 h)	MBC (Pseudomonas aeruginosa [15]; ATCC 9027, 48 h)	MBC (Aspergillus niger [4]; ATCC 16404, 120 h)
O=c1cc(-c2ccc(O)c(O)c2)oc2cc(O[C@@H]3O[C@H](CO)[C@@H](O)[C@H](O)[C@H]3O)ccc12	1000 µg/mL (≈ 2.31 mM)	4000 µg/mL (≈ 9.25 mM)	inactive	500 µg/mL (≈ 1.16 mM)	2000 µg/mL (≈ 4.63 mM)	28.4 µg/mL (≈ 0.0657 mM)	4000 µg/mL (≈ 9.25 mM)	1000 µg/mL (≈ 2.31 mM)	–	–	4000 µg/mL (≈ 9.25 mM)	inactive	inactive	inactive	4000 µg/mL (≈ 9.25 mM)	1000 µg/mL (≈ 2.31 mM)	inactive	–	–	–
O=C(CCc1ccc(O)cc1)c1ccc(O[C@@H]2O[C@H](CO)[C@@H](O)[C@H](O)[C@H]2O)cc1O [CONFUSOSIDE]	120 µg/mL (≈ 0.285 mM)	4000 µg/mL (≈ 9.51 mM)	–	1000 µg/mL (≈ 2.38 mM)	4000 µg/mL (≈ 9.51 mM)	> 1000 µg/mL	–	120 µg/mL (≈ 0.285 mM)	2000 µg/mL (≈ 4.76 mM)	inactive	4000 µg/mL (≈ 9.51 mM)	inactive	inactive	inactive	2000 µg/mL (≈ 4.76 mM)	1000 µg/mL (≈ 2.38 mM)	inactive	–	–	–
O=c1c(O[C@@H]2O[C@H](CO)[C@@H](O)[C@H](O)[C@H]2O)c(-c2ccc(O)c(O)c2)oc2cc(O)cc(O)c12 [ISOQUERCETIN]	1000 µg/mL (≈ 2.15 mM)	4000 µg/mL (≈ 8.61 mM)	inactive	1000 µg/mL (≈ 2.15 mM)	4000 µg/mL (≈ 8.61 mM)	20.4 µg/mL (≈ 0.0439 mM)	–	2000 µg/mL (≈ 4.31 mM)	–	inactive	4000 µg/mL (≈ 8.61 mM)	–	inactive	inactive	4000 µg/mL (≈ 8.61 mM)	2000 µg/mL (≈ 4.31 mM)	inactive	–	–	4000 µg/mL (≈ 8.61 mM)

More lines, main results first:

MIC (Bacillus spizizenii [1])	MIC (Candida albicans [3])	MIC (Escherichia coli [5])	MIC [6]	MIC (Staphylococcus aureus [10])	EC50 [11]	MIC (Pseudomonas aeruginosa [12]; ATCC 9027, 24 h)	MIC (Aspergillus niger [13])	MIC (Escherichia coli [5]; ATCC 8739, 24 h)	MIC (Pseudomonas aeruginosa [12])	SMILES	MBC (Staphylococcus aureus [2])	MBC (Aspergillus niger [4])	MBC (Candida albicans [7])	MBC (Escherichia coli [8])	MBC [9]	MBC (Bacillus spizizenii [14])	MBC (Pseudomonas aeruginosa [15])	MBC (Candida albicans [7]; ATCC 10231, 120 h)	MBC (Pseudomonas aeruginosa [15]; ATCC 9027, 48 h)	MBC (Aspergillus niger [4]; ATCC 16404, 120 h)
–	–	–	–	–	10.1 µg/mL (≈ 0.0234 mM)	–	–	–	–	Cc1c(C)c2c(c(C)c1O)CC[C@@](C)(CCC[C@H](C)CCC[C@H](C)CCCC(C)C)O2 [ALPHA-TOCOPHEROL]	–	–	–	–	–	–	–	–	–	–
120 µg/mL (≈ 0.465 mM)	1000 µg/mL (≈ 3.87 mM)	–	250 µg/mL (≈ 0.968 mM)	120 µg/mL (≈ 0.465 mM)	> 1000 µg/mL	2000 µg/mL (≈ 7.74 mM)	120 µg/mL (≈ 0.465 mM)	4000 µg/mL (≈ 15.5 mM)	–	O=C(CCc1ccc(O)cc1)c1ccc(O)cc1O [DAVIDIGENIN]	500 µg/mL (≈ 1.94 mM)	inactive	–	inactive	500 µg/mL (≈ 1.94 mM)	500 µg/mL (≈ 1.94 mM)	–	2000 µg/mL (≈ 7.74 mM)	4000 µg/mL (≈ 15.5 mM)	–
